Assay results from different studies.
Protocols differ between the studies behind these lines.
Target: Dual specificity mitogen-activated protein kinase kinase 7 (MAP2K7, Homo sapiens, UniProt O14733)
Residues used in one study (O14733 1-419): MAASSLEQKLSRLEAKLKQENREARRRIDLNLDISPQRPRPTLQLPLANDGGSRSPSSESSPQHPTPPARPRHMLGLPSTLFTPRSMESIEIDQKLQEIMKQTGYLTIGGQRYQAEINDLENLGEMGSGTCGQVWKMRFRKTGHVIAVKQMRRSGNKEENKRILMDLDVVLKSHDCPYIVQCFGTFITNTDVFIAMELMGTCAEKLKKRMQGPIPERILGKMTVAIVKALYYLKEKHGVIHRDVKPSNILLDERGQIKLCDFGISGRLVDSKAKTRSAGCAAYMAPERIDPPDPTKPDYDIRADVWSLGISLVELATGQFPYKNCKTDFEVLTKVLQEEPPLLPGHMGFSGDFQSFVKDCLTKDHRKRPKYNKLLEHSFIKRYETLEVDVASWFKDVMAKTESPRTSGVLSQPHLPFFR

Compound	test	conditions	endpoint	value
F[C@@H]1CCN(c2nccc(-c3cnn4ncccc34)n2)C1	binding	1 µM	remaining binding	100%
Cc1ccc(C(=O)Nc2ccc(CN3CCN(C)CC3)c(C(F)(F)F)c2)cc1C#Cc1cnc2cccnn12	enzyme activity, inhibitor	23.5 nM	remaining activity	75%
CC(C)(C)c1nc(-c2cccc(NS(=O)(=O)c3c(F)cccc3F)c2F)c(-c2ccnc(N)n2)s1	enzyme activity, inhibitor, radiometric	1 µM	remaining activity	78%
Cc1sc(C(=O)NC2COC2)cc1-n1cc(NC(=O)Nc2c(F)cccc2Cl)cn1	enzyme activity, inhibitor	10 µM	remaining activity	120%
Nc1ncnc2occ(-c3ccc(NC(=O)Nc4cc(C(F)(F)F)ccc4F)cc3)c12	cell-free assay, inhibitor	20 µM	remaining signal	2.9%
CC(C)(C)c1nc2c(s1)c1nc(N)ncc1c1ccc(NS(=O)(=O)c3c(F)cccc3F)c(F)c12	enzyme activity, inhibitor, radiometric	1 µM	remaining activity	83%
Cc1cc(NC(=O)c2cccc(S(F)(F)(F)(F)F)c2)cc(-n2ccn3nc(-c4cccnc4)cc23)c1	cell-free assay, competition with immobilised ligand	1 µM	remaining binding	89.7%
O=C(Nc1cnn(-c2csc(C(=O)NC3COC3)c2)c1)Nc1c(F)cccc1Cl	enzyme activity, inhibitor	5 µM	remaining activity	135%
CCN(CC)CCNC(=O)c1c(C)[nH]c(/C=C2\C(=O)Nc3ccc(F)cc32)c1C	enzyme activity, inhibitor	10 µM	inhibition	31%
C[C@H](NC(=O)c1cnc2n1[C@](C)(Cc1ccc(C#N)cc1)C(=O)N2c1cc(Cl)c(F)c(Cl)c1)C(=O)NC1(c2ccccn2)CC1	cell-free assay, competition with immobilised ligand	1 µM	remaining binding	100%
N[C@@H]1CCN(c2nccc(-c3cnn4ncccc34)n2)C1	binding	1 µM	remaining binding	100%
CNC(=O)c1cc(Oc2ccc(NC(=O)Nc3ccc(Cl)c(C(F)(F)F)c3)cc2)ccn1	enzyme activity, inhibitor	10 µM	inhibition	40%
